Test results from PubChem BioAssay.
Records with an inconclusive call do not appear.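 The calls were made as follows, unless noted: active = RAM network inhibition above 8.4% in each of two replicates, 3 SD over the compound average; inconclusive = above 8.4% inhibition in only one replicate; inactive = 8.4% inhibition or less in each replicate.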

Columns and labels:
[1] = S. cerevisiae growth inhibition in permissive medium (OD615), pilot counter-assay for S. cerevisiae lifespan shortening project, permissive growth control (AID 705;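 active = growth inhibition above 25% in both replicates, a cutoff set 3 SD above the mean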); settings: OD615, 24 h, at 10 µM, active compounds read high
In short: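 System – S. cerevisiae with engineered DeaD lifespan system · Buffer or medium – SC raffinose/galactose permissive medium · Schedule – cells pre-grown 4 h, then 24 h compound exposure, 30 °C humidified · Technique – culture turbidity as optical density at 615 nm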

[2] = S. cerevisiae growth inhibition in restrictive medium, OD615, pilot screen, restrictive growth control, yeast lifespan reduction project (AID 706;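 active = growth inhibition above a set limit, 3 SD over mean compound inhibition, in both replicates, cut at about 43% in these data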;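 also: modified DeaD lifespan yeast strain shifted to restrictive glucose medium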); settings: OD615, 48 h, at 10 µM, active compounds read high
In short: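 Material: engineered S. cerevisiae DeaD strain / Medium: glucose-based CSMM-D restrictive medium / Compound: single dose of 10 µM compound final, 0.25% DMSO / Timing: 4 h pre-incubation, 48 h exposure at 30 °C / Technique: OD615 absorbance reading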

[3] = doxorubicin toxicity protection in MRP-1 cells – H69AR cells, CellTiter-Glo, duplicate, MRP-1 activator project, pilot screen (AID 807;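 active = viability increase at or above a cutoff of the median across tested compounds plus 3 SD, cut at about 8.5% in these data, passing the limit was not always enough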;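 also: compound pretreatment 18-22 h then 72 h combined with doxorubicin; 0% = doxorubicin alone and 100% = vehicle without doxorubicin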); settings: H69AR viability with doxorubicin, CellTiter-Glo luminescence; at 10 µM; active compounds read high
[4] = viability of HCT116 without oncogenic beta-catenin – human colon tumor cells, pilot screen (AID 823;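 active = cell viability at or below a set limit in both duplicate runs, the limit being the all-compound median minus 4 SD, cut at about 23% in these data, passing the limit was not always enough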;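 also: 0% = wells killed by 20 µM Hyamine and 100% = untreated DMSO cell wells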); settings: HCT116 beta-catenin knockout viability, CellTiter-Glo, 60 h; at 10 µM; active compounds read low
[5] = viability of PTEN-null HCT116 cells – cell-based, HCT116 clonal line, CellTiter-Glo, pilot screen (AID 824;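 active = viability at or below 27.92% in each of two runs, the all-compound median minus 4 SD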;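 also: 0% = 20 µM Hyamine control and 100% = vehicle cell control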); settings: HCT116 PTEN-deleted viability, 60 h, at 10 µM, active compounds read low
[6] = RAM pathway blockade in budding yeast – dse1pr::URA3 reporter, 5-FOA selection, pilot screen (AID 869;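 active = inhibition over a set limit, the all-compound mean plus 3 SD, in both replicate runs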;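 also: 0% = DMSO wells with no growth and 100% = 10 µM 1-NA-PP1 with full growth; RAM network block rescues cells from 5-FOA so hits raise OD615 growth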); settings: S. cerevisiae dse1pr::URA3 5-FOA growth, OD615, 2 d; at 10 µM; active compounds read high; strain carries analog-sensitive mutant Cbk1 kinase
[7] = RAM signaling pathway blockade in yeast – S. cerevisiae, Pdr1DBD-CYC8 efflux-inhibited sensitized strain, primary screen (AID 1298);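 also: 0% = DMSO untreated cells without growth and 100% = 10 µM 1-NA-PP1 full growth; higher means more yeast growth rescued from 5-FOA killing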; settings: S. cerevisiae cbk1-as DSE1-URA3 strain, 5-FOA growth OD615, 2 d; at 50 µM; active compounds read high

CCOC(=O)c1cnn(CC2CCCCC2)c1N
inactive: growth inhibition [1] 0.805% | growth inhibition [2] 1.77% | viability increase [3] -0.78% | viability [4] 92.4% | viability [5] 94.4% | inhibition [6] 0.96% | RAM network inhibition [7] -0.52%

Cc1c(NC(=O)OCCSc2nc(N(C)C)nc(N(C)C)n2)sc(=S)n1C
inactive: growth inhibition [1] 2.93% | growth inhibition [2] 3.13% | viability increase [3] -0.48% | viability [4] 83% | viability [5] 76% | inhibition [6] 2.92% | RAM network inhibition [7] 1.79%

C=CCNc1ncnc2c1cnn2-c1cccc(C)c1
inactive: growth inhibition [1] 8.9% | growth inhibition [2] 1.8% | viability increase [3] -1.03% | viability [4] 101% | viability [5] 98.5% | inhibition [6] 3.21% | RAM network inhibition [7] 0.06%

CCOC(=O)CN1CC23C=CC(O2)C(C(=O)N2CCN(c4ccc(F)cc4)CC2)C3C1=O (stereo not drawn)
inactive: growth inhibition [1] 7.71% | growth inhibition [2] 5.64% | viability increase [3] -2.12% | viability [4] 86.7% | viability [5] 93.2% | inhibition [6] 1.45% | RAM network inhibition [7] -0.56%

Cn1c(=O)[nH]c(=O)c2c1nc(CN1CCN(c3cccc(Cl)c3)CC1)n2Cc1ccccc1Cl
inactive: growth inhibition [1] -9.22% | growth inhibition [2] -6.86% | viability increase [3] -6.82% | viability [4] 41.1% | viability [5] 32.9% | inhibition [6] 1.39% | RAM network inhibition [7] 4.08%

COc1cc(NC(=O)c2onc(C)c2Cl)c(OC)cc1Cl
inactive: growth inhibition [1] -3% | growth inhibition [2] -6.72% | viability increase [3] -5.82% | viability [4] 91.7% | viability [5] 94.5% | inhibition [6] 1.35% | RAM network inhibition [7] 3.23%

CN(C)S(=O)(=O)c1ccc2c(c1)c(=O)c(C(=O)N1CCN(c3ccccn3)CC1)cn2C
inactive: growth inhibition [1] -5.42% | growth inhibition [2] 5.45% | viability increase [3] 1.06% | viability [4] 97.9% | viability [5] 104% | inhibition [6] 0.415% | RAM network inhibition [7] 4.54%

Cc1cccc(NCc2nc(-c3ccccc3)no2)c1
inactive: growth inhibition [1] -2.16% | growth inhibition [2] 9.07% | viability increase [3] 2.88% | viability [4] 107% | viability [5] 106% | inhibition [6] 2.41% | RAM network inhibition [7] 3.44%

COc1ccc(NC(=O)Nc2c(C)n(C)n(-c3ccccc3)c2=O)cc1
inactive: growth inhibition [1] 1.73% | growth inhibition [2] 2.85% | viability increase [3] -2.06% | viability [4] 103% | viability [5] 97.9% | inhibition [6] 0.655% | RAM network inhibition [7] 1.34%

COC(=O)c1ccc(C2c3c(n[nH]c3C)C(=O)N2c2ccc(C)cc2)cc1 (stereo not drawn)
inactive: growth inhibition [1] 10.6% | growth inhibition [2] -0.115% | viability increase [3] 0.79% | viability [4] 70.6% | viability [5] 86.4% | inhibition [6] 0.34% | RAM network inhibition [7] 0.36%

NC(=O)c1cc(N2C(=O)C3CC=CCC3C2=O)ccc1N1CCCCC1 (stereo not drawn)
inactive: growth inhibition [1] -21.2% | growth inhibition [2] -3.95% | viability increase [3] 0.16% | viability [4] 93.1% | viability [5] 92.4% | inhibition [6] 1.98% | RAM network inhibition [7] 4.2%

O=C(CSCC(=O)N1CCOCC1)Nc1ccccc1
inactive: growth inhibition [1] -11.4% | growth inhibition [2] -8.24% | viability increase [3] -0.42% | viability [4] 97.2% | viability [5] 97.8% | inhibition [6] 0.42% | RAM network inhibition [7] 2.75%

O=C(NC1CCCCC1)N1CCCc2ccccc21
inactive: growth inhibition [1] 2.93% | growth inhibition [2] -1.39% | viability increase [3] -4.89% | viability [4] 86.1% | viability [5] 84% | inhibition [6] 0.345% | RAM network inhibition [7] -1.17%

COCCN1Cc2cccc(C(=O)NCc3ccccn3)c2C1=O
inactive: growth inhibition [1] -2.71% | growth inhibition [2] -0.385% | viability increase [3] -0.59% | viability [4] 103% | viability [5] 110% | inhibition [6] 0% | RAM network inhibition [7] 1.61%

O=C(CCCC(=O)NCC1CCCO1)NCC1CCCO1 (stereo not drawn)
inactive: growth inhibition [1] -1.28% | growth inhibition [2] 7.34% | viability increase [3] -1.38% | viability [4] 101% | viability [5] 101% | inhibition [6] 0.185% | RAM network inhibition [7] 1.12%

CCc1cc2c(=O)n(N)c(CCC(=O)O)nc2s1
inactive: growth inhibition [1] -14.9% | growth inhibition [2] -3.94% | viability increase [3] -1.37% | viability [4] 100% | viability [5] 96.1% | inhibition [6] 0.425% | RAM network inhibition [7] 8.13%

COc1ccc2nc(N3CCCC(C(=O)NCCCN4CCN(C)CC4)C3)sc2c1 (stereo not drawn)
inactive: growth inhibition [1] -5.12% | growth inhibition [2] -11.4% | viability increase [3] -2.35% | viability [4] 96.9% | viability [5] 89.5% | inhibition [6] 1.98% | RAM network inhibition [7] 8.59%

CCOC(=O)c1c(-c2ccc(C)o2)csc1N
inactive: growth inhibition [1] 4.88% | growth inhibition [2] 0.615% | viability increase [3] -2.73% | viability [4] 97% | viability [5] 93.8% | inhibition [6] 1.57% | RAM network inhibition [7] 4.1%

C=CCn1c(SCC(=O)Nc2cc(C)nn2-c2ccccc2)nnc1C1CCCCC1
inactive: growth inhibition [1] -7.09% | growth inhibition [2] -6.5% | viability increase [3] -1.14% | viability [4] 90.8% | viability [5] 94.3% | inhibition [6] 0.165% | RAM network inhibition [7] 3.38%

COc1cccc(C(=O)Nc2nnc(-c3ccc(F)cc3)o2)c1
inactive: growth inhibition [1] -12.2% | growth inhibition [2] -0.875% | viability increase [3] -3.38% | viability [4] 29% | viability [5] 32% | inhibition [6] 0.4% | RAM network inhibition [7] 0.21%

COc1ccc(C(=O)CCC(=O)N2CCN(c3ccc(N4CCOCC4)nn3)CC2)cc1
inactive: growth inhibition [1] 4.94% | growth inhibition [2] -0.495% | viability increase [3] -2.69% | viability [4] 102% | viability [5] 93.8% | inhibition [6] 1.65% | RAM network inhibition [7] 2.53%

Cc1cc(C)cc(NC(=O)CSc2nc3c(c(=O)n2C)SC(C)C3)c1 (stereo not drawn)
inactive: growth inhibition [1] -2.6% | growth inhibition [2] 2.95% | viability increase [3] -2.79% | viability [4] 89.3% | viability [5] 92% | inhibition [6] 2.04% | RAM network inhibition [7] 6.37%

Cc1cc2ncn(C(=O)c3c(-c4c(Cl)cccc4Cl)noc3C)c2cc1C
inactive: growth inhibition [1] 0.3% | growth inhibition [2] 5.04% | viability increase [3] -3.42% | viability [4] 95.5% | viability [5] 94.5% | inhibition [6] 1.99% | RAM network inhibition [7] 8.25%

CCC(=O)Nc1ccccc1C(=O)N1CCN(Cc2ccccc2)CC1
inactive: growth inhibition [1] 2.08% | growth inhibition [2] 3.03% | viability increase [3] -1.2% | viability [4] 99.8% | viability [5] 99.7% | inhibition [6] 1.6% | RAM network inhibition [7] 3.32%
